Screening results (PubChem)
Most compounds without a hit are left out; they make up all but 2.1% or so of the library.
MsrA inhibitor = inhibitors of bovine MsrA; purified bovine MsrA, absorbance read-out; inhibition, % at 15.5 µM; hit rate 0.75% among 360,000;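 note: 0% = vehicle wells with enzyme and 100% = reference inhibitor wells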
IMP-1 inhibitor = blocks Pseudomonas aeruginosa IMP-1 metallo-beta-lactamase. inhibition, % at 5.6 µM. hit rate 0.45% among 290,000. purified IMP-1, nitrocefin hydrolysis, epi-absorbance fluorescence;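 active = inhibition above the mean plus 3 SD of all compounds in the same screening run, cut at about 4.5% in these data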;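 note: 0% = IMP-1 with DMSO and 100% = DMSO wells lacking enzyme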
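System – purified recombinant IMP-1 beta-lactamase · Input – IMP-1 dispensed at 0.2 nM · Timing – 15 min preincubation plus 25 min reaction at 25 °C · Signal – Epi-absorbance fluorescence, 480 nm excitation, 530 nm emission · Measure – percent IMP-1 inhibition derived from blank-referenced optical density · Controls – Enzyme-plus-DMSO low control, enzyme-free DMSO high control · Replication – singlicate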
PKA-R2B act = activators of human PKA-R2B complex; hit rate 0.079% among 340,000; activation, % at 11.4 µM; PKA-R2B holoenzyme dissociation, Cy5-IP20 fluorescence polarization; R2B truncated from residue 108, S112A mutant; 0% DMSO only, 100% 113 µM cGMP; P22694+P31323; AID 504700;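 active = activation above a cutoff set at the mean over all compounds plus 3 SD, cut at about 18% in these data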;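 note: higher means more holoenzyme dissociation and a rise in polarization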
Target sequence (P31323 whole entry, looked up, other chains not shown, the tested form may be a part): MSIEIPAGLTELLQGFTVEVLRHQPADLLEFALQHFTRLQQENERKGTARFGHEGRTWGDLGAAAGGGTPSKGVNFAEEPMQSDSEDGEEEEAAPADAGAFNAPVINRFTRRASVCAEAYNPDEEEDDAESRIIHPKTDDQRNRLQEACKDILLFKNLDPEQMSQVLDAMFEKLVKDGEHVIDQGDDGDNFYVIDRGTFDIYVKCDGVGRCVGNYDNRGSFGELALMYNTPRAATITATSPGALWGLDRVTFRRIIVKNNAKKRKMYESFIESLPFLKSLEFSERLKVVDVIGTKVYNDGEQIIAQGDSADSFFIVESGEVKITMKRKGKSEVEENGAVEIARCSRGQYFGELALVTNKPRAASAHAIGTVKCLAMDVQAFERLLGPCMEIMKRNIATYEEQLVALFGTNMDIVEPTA
bovine MsrA act = activators of bovine methionine sulfoxide reductase A | purified bovine MsrA, absorbance read-out | activation, % at 10.6 µM | hit rate 0.3% among 360,000 | AID 602163; in the data active = activation above about 7.5%;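 note: 0% = vehicle and 100% = reference activator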
VIM-2 inhibitor = inhibitors of Pseudomonas aeruginosa VIM-2 metallo-beta-lactamase | purified VIM-2, nitrocefin hydrolysis, epi-absorbance fluorescence | inhibition, % at 5.6 µM | hit rate 0.89% among 290,000 | AID 1527;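 active = inhibition above the mean of all tested compounds plus 3 SD, cutoff set per screening run, cut at about 7.5% in these data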;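 note: red hydrolysis product quenches plate fluorescence so inhibitors raise well fluorescence; 0% = enzyme with DMSO and 100% = DMSO without enzyme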
PKA-R1A activ = PKA-R1A complex activation | P00514+P68181 | PKA-R1A dissociation, Cy5-IP20 fluorescence polarization; scaled: DMSO 0%, 113 µM cGMP 100% | activation, % at 11.4 µM | hit rate 0.083% among 340,000 | AID 504707;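 active = percent activation above the mean of all tested compounds plus 3 SD, cut at about 19% in these data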;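 note: higher means more PKAc released from R1A so a rise in polarization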
MsrA conf = confirmation of bovine MsrA inhibitors. shares compounds with MsrA inhibitor. purified bovine MsrA, absorbance read-out. inhibition, % at 15.5 µM. hit rate 41% among 2,300. AID 651822;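 note: coupled to thioredoxin reductase with NADPH and selenocystamine and DMSO as substrate; 0% = vehicle only and 100% = full effect of reference inhibitor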
The depositor's hits bear a star; / = no result given. Cut-off read from the data, not from the text of the source, unless noted: active = inhibition above about 4.5%; inactive = the rest.

SMILES | MsrA inhibitor | IMP-1 inhibitor | PKA-R2B act | bovine MsrA act | VIM-2 inhibitor | PKA-R1A activ | MsrA conf
Nc1[nH]c(C(=O)c2ccccc2)c(-c2cccc3ccccc23)c1C(=O)c1cccs1 | -0.7 | / | / | / | / | / | /
O=C(O)c1ccc(N/N=C/c2c[nH]c3ccccc23)cc1 | 5.6* | -1.9 | 6.5 | -5.3 | -3.7 | -8.0 | 6.1*
COc1ccc(S(=O)(=O)CCC(=O)N2CCN(c3ccc(C(C)=O)cc3)CC2)cc1 | 4.7* | -1.2 | 6.2 | -4.5 | -0.1 | -11.4 | 3.4
O=C1COc2cc(ccc2[N+](=O)[O-])Oc2ccc(cc2Cl)C(=O)CCCCO1 | 5.2* | / | -8.4 | -6.2 | / | -5.4 | 5.1*
O=c1[nH]c(=S)c2c(n1-c1ccccc1)CCC2 | 5.8* | -2.4 | 2.8 | -5.9 | -0.5 | 0.0 | 3.4
CN1/C(=C/C=N/n2cnnc2)C(C)(C)c2ccccc21 | 4.8* | -0.3 | 0.8 | -6.1 | -4.8 | -1.6 | 4.3
Cc1ccc(C(=O)N2CC(C)OC(C)C2)cc1S(=O)(=O)N1CCCCC1 (stereo unspecified) | 0.2 | / | 0.7 | -0.9 | / | -1.9 | /
COc1ccccc1CCN=C(N)NS(=O)(=O)c1ccc(C)c(C)c1 | 0.0 | -0.9 | -12.2 | -2.8 | 0.0 | 0.4 | /
COCc1nnc(NC(=O)c2cc3ccccc3o2)s1 | 5.1* | -1.1 | -10.4 | -3.1 | -3.3 | 2.9 | 2.4
Cc1cc(NCCCO)n2c(nc3ccccc32)c1C#N | 2.8 | -2.5 | 1.1 | -4.4 | 6.4 | -12.2 | /
CN(C)N=Nc1nc2c(c(=O)n(C)c(=O)n2C)n1CC1CO1 (stereo unspecified) | 7.4* | -1.9 | / | -5.8 | -0.1 | / | 5.9*
O=C(O)c1cccc(-c2ccc(/C=N/Nc3nn[nH]n3)o2)c1 | 5.9* | -1.0 | -5.5 | -12.3 | 1.2 | -11.2 | 4.6*
CCCCC(=O)N(C)c1c(C)nc2ccc(C(=O)N3CCN(S(=O)(=O)CC)CC3)cn12 | -1.2 | / | / | -0.1 | / | / | /
CC(C(=O)NC(C)(C)C)N1C(=O)c2cccc3cccc(c23)C1=O (stereo unspecified) | 4.8* | -3.2 | -0.4 | -4.7 | -2.9 | -2.6 | 2.9
CC(=O)Oc1ccc2c(c1)C(=O)CCCCCC(=O)O2 | 1.2 | / | -4.4 | -6.1 | / | -7.0 | /
OCCNc1ncnc2c1sc1nc(N3CCOCC3)c3c(c12)CCC3 | -1.0 | -2.6 | 3.4 | -1.6 | -2.6 | -7.0 | /
COc1ccc(-c2cc(=O)oc3cc(OCC(=O)NCCCn4ccnc4)ccc23)cc1 | 1.2 | -1.8 | -0.8 | 1.1 | 6.7 | -8.8 | /
CCC(c1nnc(SCC(=O)Nc2cc(Cl)ccc2C#N)n1C1CCCCC1)N(C)C (stereo unspecified) | 0.3 | -1.7 | -10.4 | -10.4 | 5.1 | -3.1 | /
CCOc1ccc(S(=O)(=O)N2CCCC(C(=O)NCc3cccnc3)C2)cc1Cl (stereo unspecified) | -0.1 | -1.6 | -3.4 | -0.7 | -0.9 | 4.1 | /
COc1ccc(CC(=O)N/N=C/c2ccc(-c3cccc(C(=O)O)c3)o2)cc1OC | 5.1* | -3.9 | -4.7 | -6.3 | -4.7 | -4.7 | 4.5
Nc1c(-c2ccc(C(F)(F)F)cc2)nc2ncccn12 | -0.5 | / | / | / | / | / | /
O=[N+]([O-])c1ccc(NN=Cc2cccc3ccccc23)cc1 | 2.4 | / | 0.1 | -5.1 | / | 9.7 | /
COc1cc(/C=N/N=C2/NC(=O)C(c3ccccc3)S2)ccc1O (stereo unspecified) | 4.9* | -3.9 | -5.5 | -9.7 | -4.6 | -2.9 | 4.1
COc1cc(/C=N/Nc2ccc(C(=O)O)cc2)ccc1O | 7.1* | 0.7 | 1.2 | -6.2 | 3.9 | -2.0 | 5.1*
O=C(NC(=S)Nc1ccccc1Cl)C1CC1 | 7.0* | 0.3 | -3.6 | -6.4 | 0.7 | -2.6 | 4.5
SMILES | MsrA inhibitor | IMP-1 inhibitor | PKA-R2B act | bovine MsrA act | VIM-2 inhibitor | PKA-R1A activ | MsrA conf
O=C(CSc1ccc2nnc(-c3ccccn3)n2n1)Nc1ccccc1 | 1.7 | -1.8 | -10.7 | -7.7 | 0.0 | -0.3 | /
COc1cccc(C2=CC(c3cccc(OC)c3OC)n3nnnc3N2)c1 (stereo unspecified) | 14.4* | -4.0 | -3.2 | -7.8 | -2.3 | 11.2 | 9.3*
CCC(C)/C(C)=N/Nc1ccc(S(N)(=O)=O)cc1[N+](=O)[O-] (stereo unspecified) | 7.7* | -1.3 | -14.1 | -8.0 | -4.0 | -11.3 | 3.9
COc1cccc(Nc2ncnc3sc(C)cc23)c1 | -0.8 | 0.1 | 3.8 | -3.5 | 2.9 | -3.2 | /
CN1c2ccsc2/C(=N/Nc2ccccc2)CS1(=O)=O | 5.3* | -2.5 | -1.2 | -6.8 | -1.4 | 4.0 | 3.3
COCC(C)n1c(SCC(=O)NC(=O)Cc2ccccc2)nc2ccccc2c1=O (stereo unspecified) | 0.0 | / | -5.4 | -2.7 | / | -3.8 | /
Cc1ccc(C2=NS(=O)(=O)N(C)C(C(=O)NCc3cccs3)=C2)cc1 | 3.5 | -0.2 | 14.1 | -3.0 | -0.6 | -6.2 | /
O=C(Nc1ccc(F)c(F)c1)C1CCCN(S(=O)(=O)c2cnc[nH]2)C1 (stereo unspecified) | / | -1.5 | 15.0 | -0.6 | 1.5 | -5.0 | /
COc1ccc(/C=N/NC(=S)SC)cc1OC | 6.2* | -2.6 | -3.1 | -4.2 | -4.3 | 4.4 | 4.3
CC(C)C[C@H]1COc2cccc(N3CCCCC3)c2S(=O)(=O)N1 | -0.9 | / | / | / | / | / | /
O=C(OCC(=O)N1CCN(S(=O)(=O)c2ccc(Cl)cc2)CC1)c1cccc(OC(F)F)c1 | 0.5 | / | -12.8 | -6.0 | / | -11.3 | /
CN(N=Cc1ccc(N(C)C)cc1)C(=O)c1ccccc1N | 5.3* | / | / | / | / | / | 3.2
O=C1CSc2ccc(S(=O)(=O)NCc3ccccc3Cl)cc2N1 | -0.7 | 1.1 | 3.9 | -2.1 | 0.6 | -6.0 | /
C[C@@H](NC(=O)c1coc(=O)c(Br)c1)c1ccccc1 | 4.8* | -1.0 | 0.0 | -2.9 | -1.1 | 10.7 | 4.8*
CCCCNC(=O)C1C(c2ccc(C(F)(F)F)cc2)=Nc2ccccc2N1C(=O)c1ccc2nc(C)[nH]c2c1 (stereo unspecified) | 0.6 | / | / | / | / | / | /
CCCOc1c(OC)cccc1C1CC(=O)Nc2cc3c(cc21)OCO3 (stereo unspecified) | 5.1* | -3.1 | -1.9 | -3.7 | -1.9 | 3.3 | 4.7*
O=C(O)c1cccc(NC2=C(n3nnc4ccccc43)C(=O)c3ccccc3C2=O)c1 | 32.5* | -2.7 | 1.6 | 0.2 | -0.3 | 0.4 | 28.1*
CCOC(=O)c1cc2ccc3ccccc3c2oc1=O | 15.1* | 0.0 | -0.7 | -3.5 | 6.6 | -1.4 | 10.3*
O=C(O)CC1S/C(=N\N=C/c2ccccc2)N(c2ccc(O)cc2)C1=O (stereo unspecified) | 0.3 | -2.2 | 15.2 | -3.2 | 0.8 | -3.2 | /
S=c1[nH]cc2cnccn12 | 0.4 | / | 4.6 | 4.5 | / | 10.8 | /
NC(=S)N/N=C/C=C/c1ccccc1 | 5.2* | 0.6 | -2.7 | -8.3 | -3.1 | -4.3 | 4.5
